Our source for the IC50 and inhibition values is ChEMBL document CHEMBL4028810, “Synthesis and biological evaluation of novel chalcone derivatives as a new class of microtubule destabilizing agents” (Eur J Med Chem, 2017).

For orientation: IC50 means the point on the concentration scale where inhibition reaches its midpoint. The low end stands for greater potency, the high end for weaker potency.

The test system of one assay is NCI-H460. The assay can be described thus: Cytotoxicity against human NCI-H460 cells after 48 hrs by MTT assay. As to conditions: NCI-H460, 48 h. It counts as functional, cell-based. An outline of the steps: (§1)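 Log-phase cells were seeded at about 1 × 10⁵ cells/mL in 96-well plates and allowed to settle 12 h at 37 °C in 5% CO₂. Compounds were added at five concentrations for 48 h. Absorbance was read at dual wavelength 570/630 nm. Survival was expressed as a percentage of control, and IC50 was calculated by the Bliss method (n = 5). Each test was run in triplicate.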

The next assay concerns HepG2. The experiment in a line: Cytotoxicity against human HepG2 cells after 48 hrs by MTT assay. Type of assay: functional, cell-based. As to conditions: HepG2, 48 h. An outline of the steps:
as §1
On the technique in general: Tetrazolium dyes change colour on reduction, which living cells bring about.

In a further assay the test system is MGC-803. The experiment in a line: Cytotoxicity against human MGC803 cells after 48 hrs by MTT assay. As to conditions: MGC-803, 48 h. It counts as functional, cell-based. An outline of the steps: as §1
Another assay deals with SK-OV-3. The assay can be described thus: Cytotoxicity against human SKOV3 cells after 48 hrs by MTT assay. Type of assay: functional, cell-based. The following applies: SK-OV-3, 48 h. An outline of the steps: as §1
The test system of the next assay is T-24. The assay can be described thus: Cytotoxicity against human T24 cells after 48 hrs by MTT assay. It counts as functional, cell-based. The following applies: T-24, 48 h. The gist of the method:
as §1

Another assay deals with L02. The experiment in a line: Cytotoxicity against human HL7702 cells after 48 hrs by MTT assay. It counts as cell-based. As to conditions: L02, 48 h. An outline of the steps:
as §1

Another assay has as its system A549/TR. The experiment in a line: Cytotoxicity against human A549/TR cells after 48 hrs by MTT assay. It counts as functional, cell-based. An outline of the steps:
as §1

For a further assay, the system named is HeLa. The assay can be described thus: Cytotoxicity against human HeLa cells after 48 hrs by MTT assay. Type of assay: functional, cell-based. The gist of the method:
as §1

Assay [1] is described as follows: Cytotoxicity against human HeLa/TR cells after 48 hrs by MTT assay. It counts as functional, cell-based. An outline of the steps: as §1
The species named for assay [2] is Sus scrofa. The experiment in a line: Inhibition of porcine brain tubulin polymerization at 10 uM measured at 1 min interval for 40 mins by spectrophotometric method. The gist of the method: (§2)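 Purified brain tubulin, final 3.0 mg/mL, was added to start the reaction in 80 mM PIPES pH 6.9, 2.0 mM MgCl₂, 0.5 mM EGTA, 1 mM GTP and 10.2% glycerol, with the other components prewarmed to 37 °C. Compounds were tested at 10 or 15 µM. Polymerization at 37 °C was followed as absorbance at 340 nm over 40 min.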

The species entered for assay [3] is Sus scrofa. The experiment in a line: Inhibition of porcine brain tubulin polymerization at 15 uM measured at 1 min interval for 40 mins by spectrophotometric method. An outline of the steps:
as §2

Calls of active or inactive are those of the source. No cut-off for these calls is given here.

Consider `COc1ccc(/C=C/C(=O)c2ccc(OC)c3c2OC(C)(C)C=C3)cc1OCC(=O)Nc1ccc(Br)cc1`, for which the IC50 with NCI-H460 is 20.5 µM; in the assay with HepG2 it was 22.7 µM; in the assay on MGC-803, 17.2 µM; in the assay with SK-OV-3 it was 19 µM; in the assay with T-24, 19.9 µM; with L02 it was more than 50 µM.

Consider `COc1ccc(/C=C/C(=O)c2cc(OC)c(OC)c(OC)c2)cc1OCC(=O)Nc1ccccc1C`, for which the IC50 in the assay on NCI-H460 was 22.9 µM; in the assay with HepG2, 26.3 µM; in the assay with MGC-803, 28.4 µM; in the assay with SK-OV-3, 28.4 µM; in the assay on T-24, 27.1 µM; with L02 it was more than 50 µM.

For `COc1ccc(/C=C/C(=O)c2ccc(OC)c3c2OC(C)(C)C=C3)cc1OCC(=O)Nc1ccc(Cl)cc1`, the IC50 was 12.9 µM in the assay with NCI-H460; 15.4 µM in the assay with HepG2; 19.4 µM in the assay with MGC-803; 20 µM in the assay with SK-OV-3; 17.1 µM in the assay with T-24; more than 50 µM with L02.

As for `COc1ccc(/C=C/C(=O)c2cc(OC)c(OC)c(OC)c2)cc1OCC(=O)Nc1ccccc1`, the IC50 in the assay with NCI-H460 was 11.3 µM; in the assay on HepG2 it was 10.1 µM; in the assay on MGC-803, 14.6 µM; with SK-OV-3 it was 10.7 µM; in the assay on T-24, 12.6 µM; in the assay on L02, more than 50 µM.

Consider `COc1ccc(/C=C/C(=O)c2ccc(OC)c3c2OC(C)(C)C=C3)cc1OCC(=O)Nc1ccccc1C`, for which the IC50 in the assay with NCI-H460 is 7.96 µM; in the assay on HepG2, 9.44 µM; in the assay with MGC-803, 10.3 µM; in the assay with SK-OV-3, 10 µM; with T-24, 9.86 µM; in the assay with L02 it was more than 50 µM.

As for `COc1ccc(/C=C/C(=O)c2cc(OC)c(OC)c(OC)c2)cc1OCC(=O)Nc1ccc(C)cc1`, the concentration for half-maximal inhibition (IC50) in the assay on NCI-H460 was 7.69 µM; with HepG2, 8.97 µM; with MGC-803 it was 10.3 µM; in the assay on SK-OV-3 it was 10.3 µM; with T-24 it was 11.6 µM; in the assay with L02, more than 50 µM.

On to `COc1ccc(/C=C/C(=O)c2cc(OC)c(OC)c(OC)c2)cc1OCC(=O)Nc1ccccc1Br`, for which the IC50 was 10.3 µM in the assay on NCI-H460; 15.2 µM with HepG2; 14.6 µM with MGC-803; 16.8 µM in the assay on SK-OV-3; 19.1 µM with T-24; more than 50 µM with L02.

With `COc1ccc(NC(=O)COc2cc(/C=C/C(=O)c3cc(OC)c(OC)c(OC)c3)ccc2OC)cc1`, the IC50 in the assay with NCI-H460 was 7.07 µM; in the assay on HepG2, 7.66 µM; in the assay on MGC-803 it was 8.52 µM; with SK-OV-3 it was 9.82 µM; in the assay on T-24, 9.36 µM; in the assay with L02, more than 50 µM.

For the compound `COc1ccc(/C=C/C(=O)c2cc(OC)c(OC)c(OC)c2)cc1OCC(=O)Nc1ccc(Br)cc1`, the half-maximal inhibitory concentration (IC50) with NCI-H460 is 10.3 µM; in the assay on HepG2, 10.5 µM; in the assay with MGC-803 it was 12.9 µM; in the assay with SK-OV-3 it was 13.1 µM; in the assay on T-24, 11.6 µM; in the assay on L02, more than 50 µM.

Turning to `COc1ccc(/C=C/C(=O)c2ccc(OC)c3c2OC(C)(C)C=C3)cc1OCC(=O)Nc1ccc(C)cc1`, the IC50 with NCI-H460 was 8.77 µM; with HepG2, 9.32 µM; with MGC-803 it was 8.23 µM; in the assay on SK-OV-3 it was 9.58 µM; in the assay on T-24, 10.1 µM; in the assay with L02 it was more than 50 µM.

Take `COc1ccc(/C=C/C(=O)c2ccc(OC)c3c2OC(C)(C)C=C3)cc1OCC(=O)Nc1ccccc1`: the IC50 was 17.6 µM in the assay on NCI-H460; 20.6 µM in the assay on HepG2; 18.4 µM in the assay on MGC-803; 20.8 µM in the assay on SK-OV-3; 21.1 µM in the assay with T-24; more than 50 µM with L02.

With `COc1ccc(/C=C/C(=O)c2cc(OC)c(OC)c(OC)c2)cc1OCC(=O)Nc1ccc(Cl)cc1`, the IC50 in the assay with NCI-H460 is 20.1 µM; in the assay on HepG2 it was 20.5 µM; in the assay with MGC-803, 26.3 µM; in the assay on SK-OV-3 it was 27.2 µM; in the assay on T-24 it was 21.7 µM; in the assay on L02 it was more than 50 µM.

`CC(=O)O[C@H]1C(=O)[C@@]2(C)[C@H]([C@H](OC(=O)c3ccccc3)[C@]3(O)C[C@H](OC(=O)[C@H](O)[C@@H](NC(=O)c4ccccc4)c4ccccc4)C(C)=C1C3(C)C)[C@]1(OC(C)=O)CO[C@@H]1C[C@@H]2O` [PACLITAXEL]: the results for the IC50 (in the assay on A549/TR; with HeLa; in [1]) were 1.51 µM, 0.00821 µM and 1.53 µM, respectively. The inhibition entry in the assay listed under Sus scrofa [2] is “Active”.

Regarding `COc1ccc(/C=C/C(=O)c2cc(OC)c(OC)c(OC)c2)cc1OCC(=O)Nc1ccc(F)cc1`, the IC50 was 19.2 µM with NCI-H460; 21.2 µM with HepG2; 20.9 µM in the assay with MGC-803; 22.5 µM with SK-OV-3; 24.7 µM in the assay with T-24; more than 50 µM in the assay with L02.

Consider `COc1ccc(/C=C/C(=O)c2cc(OC)c(OC)c(OC)c2)cc1OCC(=O)Nc1ccccc1F`, for which the IC50 is 6.71 µM with NCI-H460; 7.58 µM in the assay with HepG2; 8.09 µM in the assay on MGC-803; 9.51 µM in the assay with SK-OV-3; 10.7 µM in the assay on T-24; more than 50 µM in the assay with L02.

For `COc1ccc(/C=C\c2cc(OC)c(OC)c(OC)c2)cc1O`, the inhibition result in the assay listed under Sus scrofa [2] was “Active”.

With `COc1ccc(/C=C/C(=O)c2ccc(OC)c3c2OC(C)(C)C=C3)cc1OCC(=O)Nc1ccccc1Cl`, the concentration for half-maximal inhibition (IC50) in the assay on NCI-H460 was 13 µM; in the assay on HepG2, 11.8 µM; in the assay on MGC-803, 14.2 µM; in the assay with SK-OV-3, 14.6 µM; in the assay on T-24, 15.4 µM; in the assay with L02 it was more than 50 µM.

Consider `COc1ccccc1NC(=O)COc1cc(/C=C/C(=O)c2ccc(OC)c3c2OC(C)(C)C=C3)ccc1OC`, for which the IC50 in the assay on NCI-H460 is 5.48 µM; in the assay with HepG2, 7.35 µM; in the assay on MGC-803, 6.72 µM; with SK-OV-3, 8.24 µM; in the assay with T-24, 7.84 µM; in the assay on L02 it was more than 50 µM. Also, the inhibition entry in the assay filed under Sus scrofa [3] was “Active”.

As for `COc1ccc(NC(=O)COc2cc(/C=C/C(=O)c3ccc(OC)c4c3OC(C)(C)C=C4)ccc2OC)cc1`, the IC50 with NCI-H460 was 8.56 µM; in the assay on HepG2 it was 8.99 µM; in the assay with MGC-803, 6.73 µM; in the assay with SK-OV-3 it was 9.02 µM; in the assay with T-24, 9.51 µM; in the assay on L02, more than 50 µM.

As for `COc1ccc(/C=C/C(=O)c2ccc(OC)c3c2OC(C)(C)C=C3)cc1OCC(=O)Nc1ccc(O)cc1`, the IC50 in the assay on NCI-H460 was 18 µM; in the assay with HepG2, 15.6 µM; with MGC-803, 20.9 µM; in the assay with SK-OV-3, 14.5 µM; in the assay with T-24, 18.3 µM; in the assay on L02, more than 50 µM.

In the case of `COc1ccc(/C=C/C(=O)c2ccc(OC)c3c2OC(C)(C)C=C3)cc1OCC(=O)Nc1ccc(F)cc1`, the IC50 is 14.2 µM in the assay with NCI-H460; 14.1 µM with HepG2; 13.5 µM with MGC-803; 13.9 µM in the assay with SK-OV-3; 17.6 µM in the assay on T-24; more than 50 µM in the assay with L02.

For `COc1ccc(/C=C/C(=O)c2ccc(OC)c3c2OC(C)(C)C=C3)cc1OCC(=O)Nc1ccccc1Br`, the IC50 in the assay on NCI-H460 was 20 µM; in the assay on HepG2 it was 27.8 µM; in the assay with MGC-803 it was 32.7 µM; in the assay on SK-OV-3 it was 30.3 µM; in the assay on T-24 it was 23.2 µM; in the assay on L02 it was more than 50 µM.

With `COc1ccc(/C=C/C(=O)c2ccc(OC)c3c2OC(C)(C)C=C3)cc1OCC(=O)Nc1ccccc1F`, the 50% inhibitory concentration (IC50) with NCI-H460 was 17 µM; with HepG2, 19.1 µM; in the assay with MGC-803, 20.6 µM; with SK-OV-3, 18.7 µM; with T-24, 17.5 µM; in the assay with L02 it was more than 50 µM.

For the compound `COc1ccccc1NC(=O)COc1cc(/C=C/C(=O)c2cc(OC)c(OC)c(OC)c2)ccc1OC`, the IC50 in the assay with NCI-H460 was 12.1 µM; in the assay with HepG2, 13.6 µM; in the assay with MGC-803, 14.9 µM; with SK-OV-3, 16.2 µM; in the assay on T-24, 17.4 µM; in the assay with L02 it was more than 50 µM.

`COc1ccc(/C=C/C(=O)c2ccc(OC)c3c2OC(C)(C)C=C3)cc1` [MILLEPACHINE]: the IC50 with NCI-H460 is 7.65 µM; in the assay on HepG2, 4.54 µM; with MGC-803, 11 µM; in the assay with SK-OV-3, 9.85 µM; in the assay with T-24, 11.1 µM; in the assay on L02, 25.1 µM.

As for `COc1ccc(/C=C/C(=O)c2cc(OC)c(OC)c(OC)c2)cc1OCC(=O)Nc1ccc(O)cc1`, the IC50 was more than 50 µM in the assay with NCI-H460; more than 50 µM in the assay on HepG2; 36.6 µM in the assay with MGC-803; more than 50 µM in the assay with SK-OV-3; more than 50 µM in the assay on T-24; more than 50 µM in the assay with L02.
